In ChEMBL document CHEMBL1629690, “Development of hexadecyloxypropyl tenofovir (CMX157) for treatment of infection caused by wild-type and nucleoside/nucleotide-resistant HIV” (Antimicrob Agents Chemother, 2010) one finds Drug uptake, Activity and EC50 data, which are given here for three compounds.

SMILES strings stand for the structures.

The test system of data set [1] is PBMC. Nature of the data set: Cellular uptake in human PBMC at 10 uM assessed as TFV-diphosphate after 24 hrs by MS/MS analysis. The class given is ADME, cell-based. Summed up:
(§1)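 Human PBMCs, unstimulated or PHA/IL-2-stimulated, at 2 × 10^6 cells/ml in RPMI 1640 with 15% FBS, exposed 24 h at 37°C to final 0.01, 0.1, 1.0 or 10 μM of the prodrug, or 1.0 or 10 μM tenofovir. After cold saline washes the cells were counted and 1 × 10^7-cell pellets made. TFV, TFV-MP and TFV-PP were measured by ion-pairing LC with positive-ion electrospray MS as pmol/10^6 cells.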

Data set [2] concerns PBMC. Description: Cellular uptake in PHA/IL-2-stimulated human PBMC at 10 uM after 24 hrs by MS/MS analysis. The class given is ADME, cell-based. Summed up:
(§2)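 PHA-stimulated (4 μg/ml PHA, 48 to 72 h; 20 U/ml rhIL-2) human PBMCs at 2 × 10^6 cells/ml in RPMI 1640 with 15% FBS, given tenofovir or prodrug (final 0.01 to 10 μM) for 24 h at 37°C. Cells washed three times in cold 0.9% NaCl, counted, and 1 × 10^7 cell aliquots pelleted. TFV, TFV-MP and TFV-PP were separated by ion-pairing reverse-phase LC and detected by positive-ion electrospray MS. Output is pmol per 10^6 cells.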

The subject of another data set is CEM-SS. Nature of the data set: Cytotoxicity against human CEM-SS cells after 24 hrs by XTT assay. The class given is cell-based. The procedure, abridged:
(§3)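 Six-concentration growth-inhibition test: 10 to 0.032 μM for the prodrug and TDF, up to 100 μM for TFV, with Triton X-100 run in parallel. Cell lines were split 1:2 the day before and seeded at 5 × 10^3 to 2 × 10^4 cells/well, with adherent lines left overnight. Dendritic cells were derived with GM-CSF/IL-4 for 7 days, then LPS 10 ng/ml for 2 days. Viability was read by XTT.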

Another data set deals with HepG2. Nature of the data set: Cytotoxicity against human HepG2 cells after 24 hrs by XTT assay. The class given is cell-based. As to conditions: hepg2, 24 h. Summed up:
as §3
(Tetrazolium assays rely on reduction of a dye to a coloured formazan, in cell work by metabolically active cells.)

Data set [3] concerns PBMC. Nature of the data set: Cellular uptake in PHA/IL-2-stimulated human PBMC at 1 uM assessed as TFV-diphosphate level after 24 hrs by MS/MS analysis. Format: ADME, cell-based. Summed up:
as §2

For data set [4], the system named is PBMC. Nature of the data set: Cellular uptake in human PBMC at 1 uM assessed as TFV-monophosphate level after 24 hrs by MS/MS analysis. The class given is ADME, cell-based. Summed up: as §1
For data set [5], the system named is PBMC. Nature of the data set: Cellular uptake in PHA/IL-2-stimulated human PBMC at 10 uM assessed as TFV-diphosphate after 24 hrs by MS/MS analysis. Format: ADME, cell-based. Summed up: as §2
In data set [6] the test system is PBMC. Description: Cellular uptake in PHA/IL-2-stimulated human PBMC at 0.01 uM assessed as TFV-diphosphate after 24 hrs by MS/MS analysis. Format: ADME, cell-based. The procedure, abridged:
(§4)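 PHA/IL-2-stimulated PBMCs at 2 × 10^6 cells/ml (5 × 10^7 per flask) were exposed for 24 h at 37°C. Cells were washed three times in cold 0.9% NaCl and counted by trypan blue. Aliquots of 1 × 10^7 cells were pelleted. TFV, TFV-MP and TFV-PP were separated by ion-pairing reverse-phase gradient LC and detected by positive electrospray. Results are given as pmol/10^6 cells.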

Data set [7] concerns Human immunodeficiency virus 1. Nature of the data set: Antiviral activity against HIV1 subtype E isolate CMU08 infected in human PBMC after 48 to 72 hrs by MTS assay. As to conditions: Human immunodeficiency virus 1, isolate CMU08. Format: functional, organism-based. The procedure, abridged: (§5)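 Fresh donor PBMCs, HIV- and HBV-seronegative, were stimulated with 4 μg/ml PHA for 48 to 72 h and kept on 20 U/ml rhIL-2. Cells pooled from at least two donors were seeded at 5 × 10^4 per well and infected at MOI ~0.1. Nine compound concentrations were run in triplicate wells for 7 days.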

In data set [8] the test system is Human immunodeficiency virus 1. Description: Antiviral activity against HIV1 subtype A isolate 92UG029 infected in human PBMC after 48 to 72 hrs by MTS assay. Format: functional, organism-based. As to conditions: Human immunodeficiency virus 1, isolate 92UG029. The procedure, abridged: as §5
Data set [9] has as its system Human immunodeficiency virus 1. Description: Antiviral activity against HIV1 subtype B isolate 92BR014 infected in human PBMC after 48 to 72 hrs by MTS assay. Format: functional, organism-based. As to conditions: Human immunodeficiency virus 1, isolate 92BR014. Summed up:
as §5

Data set [10] concerns Human immunodeficiency virus 1. Nature of the data set: Antiviral activity against HIV1 subtype C isolate 92BR025 infected in human PBMC after 48 to 72 hrs by MTS assay. To be noted: Human immunodeficiency virus 1, isolate 92BR025. Format: functional, organism-based. The procedure, abridged: as §5
The subject of data set [11] is Human immunodeficiency virus 1. Nature of the data set: Antiviral activity against HIV1 subtype E isolate CMU06 infected in human PBMC after 48 to 72 hrs by MTS assay. The class given is functional, organism-based. To be noted: Human immunodeficiency virus 1, isolate CMU06. Summed up: as §5
The test system of data set [12] is Human immunodeficiency virus 1. Nature of the data set: Antiviral activity against HIV1 subtype B isolate Ba-L infected in human PBMC after 48 to 72 hrs by MTS assay. Format: functional, organism-based. As to conditions: Human immunodeficiency virus 1, isolate Ba-L. The procedure, abridged:
as §5

Data set [13] has as its system PBMC. Description: Cellular uptake in human PBMC at 0.1 uM assessed as TFV-monophosphate after 24 hrs by MS/MS analysis. Format: ADME, cell-based. To be noted: BLD = below limit of detection. Summed up:
as §1

Data set [14] has as its system Human immunodeficiency virus 1. Description: Antiviral activity against HIV1 subtype F isolate 93BR029 infected in human PBMC after 48 to 72 hrs by MTS assay. To be noted: Human immunodeficiency virus 1, isolate 93BR029. Format: functional, organism-based. The procedure, abridged:
as §5

Data set [15] deals with PBMC. Description: Cellular uptake in PHA/IL-2-stimulated human PBMC at 0.01 uM assessed as TFV level after 24 hrs by MS/MS analysis. Format: ADME, cell-based. As to conditions: BLD = below limit of detection. The procedure, abridged:
as §4

Data set [16] concerns PBMC. Nature of the data set: Cellular uptake in PHA/IL-2-stimulated human PBMC at 0.1 uM assessed as TFV-diphosphate after 24 hrs by MS/MS analysis. Format: ADME, cell-based. The procedure, abridged:
as §4

The subject of data set [17] is PBMC. Description: Cellular uptake in PHA/IL-2-stimulated human PBMC at 1 uM assessed as TFV level after 24 hrs by MS/MS analysis. Format: ADME, cell-based. The procedure, abridged: as §2
For data set [18], the system named is Human immunodeficiency virus 1. Description: Antiviral activity against HIV1 subtype G isolate JV1083 infected in human PBMC after 48 to 72 hrs by MTS assay. To be noted: Human immunodeficiency virus 1, isolate JV1083.
The subject of data set [19] is Human immunodeficiency virus 1. Nature of the data set: Antiviral activity against HIV1 subtype G isolate G3 infected in human PBMC after 48 to 72 hrs by MTS assay. The class given is functional, organism-based. As to conditions: Human immunodeficiency virus 1, isolate G3. The procedure, abridged: as §5
Data set [20] relates to Human immunodeficiency virus 1. Nature of the data set: Antiviral activity against HIV1 subtype F isolate 93BR020 infected in human PBMC after 48 to 72 hrs by MTS assay. The class given is functional, organism-based. To be noted: Human immunodeficiency virus 1, isolate 93BR020. Summed up:
as §5

The test system of data set [21] is Human immunodeficiency virus 1. Nature of the data set: Antiviral activity against HIV1 isolate JR-CSF infected in human MDM […] by MTS assay. The class given is functional. To be noted: Human immunodeficiency virus 1, JRCSF ISOLATE.
Data set [22] concerns Human immunodeficiency virus 1. Description: Antiviral activity against HIV1 subtype D isolate 92UG024 infected in human PBMC after 48 to 72 hrs by MTS assay. As to conditions: Human immunodeficiency virus 1, isolate 92UG024. The class given is functional, organism-based. Summed up: as §5
In data set [23] the test system is Human immunodeficiency virus 1. Description: Antiviral activity against HIV1 subtype F isolate 93BR019 infected in human PBMC after 48 to 72 hrs by MTS assay. To be noted: Human immunodeficiency virus 1, isolate 93BR019. The class given is functional, organism-based. Summed up:
as §5

In data set [24] the test system is PBMC. Description: Cellular uptake in PHA/IL-2-stimulated human PBMC at 0.1 uM assessed as TFV level after 24 hrs by MS/MS analysis. The class given is ADME, cell-based. To be noted: BLD = below limit of detection. Summed up: as §4
In data set [25] the test system is Human immunodeficiency virus 1. Nature of the data set: Antiviral activity against HIV1 group O isolate BCF02 infected in human PBMC after 48 to 72 hrs by MTS assay. To be noted: Human immunodeficiency virus 1, isolate BCF02. The class given is functional, organism-based. The procedure, abridged: as §5

As for `C[C@H](Cn1cnc2c(N)ncnc21)OCP(=O)(O)O` [TENOFOVIR ANHYDROUS], the Drug uptake is 0.15 pmol/10^6 cells in the data set on PBMC [1]; 0.09 pmol/10^6 cells in the data set with PBMC [2]; 0.05 pmol/10^6 cells in the data set with PBMC [3]; “BLD” in the data set with PBMC [4] (BLD = below limit of detection); 0.22 pmol/10^6 cells in the data set on PBMC [5]. Further, the Activity result in the data set on CEM-SS and in the data set with HepG2 was “Non-toxic” throughout.
In general, EC50 refers to the concentration needed to bring the measured effect to its halfway point. Low readings indicate greater potency, high ones weaker potency. As to `CCCCCCCCCCCCCCCCOCCCOP(=O)(O)CO[C@H](C)Cn1cnc2c(N)ncnc21` [TENOFOVIR EXALIDEX], the Drug uptake in the data set with PBMC [1] is 1.1 pmol/10^6 cells; in the data set with PBMC [6], 0.07 pmol/10^6 cells; in the data set with PBMC [13], “BLD”; with PBMC [15] it was “BLD”; in the data set with PBMC [16] it was 0.25 pmol/10^6 cells; in the data set with PBMC [17], 0.56 pmol/10^6 cells. For the same compound, the Drug uptake in the data set on PBMC [3] is 1.7 pmol/10^6 cells; with PBMC [4], 0.05 pmol/10^6 cells; in the data set on PBMC [5], 5.5 pmol/10^6 cells; in the data set with PBMC [24], “BLD”. In addition, the half-maximal effective concentration (EC50) in [7] is 2.3 nM; in data set [8], 3.3 nM; in data set [9], 1.5 nM; in data set [10], 2.8 nM; in [11] it was 2.3 nM; in data set [12] it was 1.5 nM. Further, the EC50 in data set [14] came to 2.7 nM; in data set [18], 2.2 nM; in [19] it was 2.2 nM; in data set [20] it was 2.7 nM; in [21], 3.1 nM; in data set [22] it was 2.1 nM. Besides, the EC50 in [23] turned out to be 2.7 nM; in data set [25], 5 nM. The Activity entry in the data set with CEM-SS and in the data set with HepG2 was “Non-toxic” each time.
Turning to `Cc1cn([C@H]2C[C@H](N=[N+]=[N-])[C@@H](CO)O2)c(=O)[nH]c1=O` [ZIDOVUDINE], the EC50 in data set [7] turned out to be 5.5 nM; in [8], 14 nM; in data set [10], 4.9 nM; in data set [11] it was 5.5 nM; in data set [14], 9.6 nM; in data set [18] it was 4.7 nM. Further, the EC50 in [19] is 4.7 nM; in data set [20], 9.6 nM; in data set [22] it was 6.3 nM; in [23], 9.6 nM; in [25], 1.7 nM.
